Reference: ChEMBL document CHEMBL4007456, “Heterocyclyl Tetracyclines. 1. 7-Trifluoromethyl-8-Pyrrolidinyltetracyclines: Potent, Broad Spectrum Antibacterial Agents with Enhanced Activity against Pseudomonas aeruginosa” (2017)
≈ marks a conversion by molar mass, not a printed value.

These molecules were tested on Acinetobacter baumannii (assay: Antibacterial activity against gram-negative Acinetobacter baumannii AB250 by CLSI method).
Type: functional
Summary of the method: (§1)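 Broth microdilution MIC per CLSI in cation-adjusted Mueller Hinton broth, prepared fresh and held at 4 °C. Defibrinated horse blood added where appropriate. Compounds serially diluted in sterile deionized water. Strains from ATCC unless otherwise noted. Runs accepted when comparator antibiotics fell within QC ranges for ATCC quality control strains.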

Row | Structure (SMILES) | MIC
1 | CCCN1CCC[C@H]1c1cc(O)c2c(c1C(F)(F)F)C[C@H]1C[C@H]3[C@H](N(C)C)C(O)=C(C(N)=O)C(=O)[C@@]3(O)C(O)=C1C2=O | 4 µg/mL (≈ 6.74 µM)
2 | CC1CCNC1c1cc(O)c2c(c1C(F)(F)F)C[C@H]1C[C@H]3[C@H](N(C)C)C(O)=C(C(N)=O)C(=O)[C@@]3(O)C(O)=C1C2=O (some centres undefined) | 1 µg/mL (≈ 1.77 µM)
3 | CN(C)c1c(C2CCCN2)cc(O)c2c1C[C@H]1C[C@H]3[C@H](N(C)C)C(O)=C(C(N)=O)C(=O)[C@@]3(O)C(O)=C1C2=O (some centres undefined) | > 32 µg/mL

These molecules were tested on Stenotrophomonas maltophilia (assay: Antibacterial activity against gram-negative Stenotrophomonas maltophilia SM256 by CLSI method).
Type: functional
Summary of the method: as §1

Row | Structure (SMILES) | MIC
4 | CCCN1CCC[C@H]1c1cc(O)c2c(c1C(F)(F)F)C[C@H]1C[C@H]3[C@H](N(C)C)C(O)=C(C(N)=O)C(=O)[C@@]3(O)C(O)=C1C2=O | 4 µg/mL (≈ 6.74 µM)
5 | CC1CCNC1c1cc(O)c2c(c1C(F)(F)F)C[C@H]1C[C@H]3[C@H](N(C)C)C(O)=C(C(N)=O)C(=O)[C@@]3(O)C(O)=C1C2=O (some centres undefined) | 0.5 µg/mL (≈ 0.884 µM)
6 | CN(C)c1c(C2CCCN2)cc(O)c2c1C[C@H]1C[C@H]3[C@H](N(C)C)C(O)=C(C(N)=O)C(=O)[C@@]3(O)C(O)=C1C2=O (some centres undefined) | 32 µg/mL (≈ 60.8 µM)

Each molecule was assayed on Burkholderia cenocepacia (assay: Antibacterial activity against gram-negative Burkholderia cenocepacia BC240 by CLSI method).
Type: functional
Summary of the method: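 Defibrinated horse blood added where appropriate. Compounds serially diluted in sterile deionized water. Strains from ATCC unless otherwise noted. Runs accepted when comparator antibiotics fell within QC ranges for ATCC quality control strains.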

Row | Structure (SMILES) | MIC
7 | CCCN1CCC[C@H]1c1cc(O)c2c(c1C(F)(F)F)C[C@H]1C[C@H]3[C@H](N(C)C)C(O)=C(C(N)=O)C(=O)[C@@]3(O)C(O)=C1C2=O | 16 µg/mL (≈ 27 µM)
8 | CC1CCNC1c1cc(O)c2c(c1C(F)(F)F)C[C@H]1C[C@H]3[C@H](N(C)C)C(O)=C(C(N)=O)C(=O)[C@@]3(O)C(O)=C1C2=O (some centres undefined) | 4 µg/mL (≈ 7.07 µM)
9 | CN(C)c1c(C2CCCN2)cc(O)c2c1C[C@H]1C[C@H]3[C@H](N(C)C)C(O)=C(C(N)=O)C(=O)[C@@]3(O)C(O)=C1C2=O (some centres undefined) | > 32 µg/mL

The molecules below were run on Enterococcus faecalis (assay: Antibacterial activity against gram-positive Enterococcus faecalis EFs327 harboring tet(M) by CLSI method).
Type: functional
Summary of the method: (§2)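 CLSI broth microdilution MIC in fresh cation-adjusted Mueller Hinton broth, supplemented with defibrinated horse blood where appropriate. Compounds serially diluted in sterile deionized water. Runs accepted when comparator antibiotics against ATCC quality-control strains fell within recommended ranges.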

Row | Structure (SMILES) | MIC
10 | CCCN1CCC[C@H]1c1cc(O)c2c(c1C(F)(F)F)C[C@H]1C[C@H]3[C@H](N(C)C)C(O)=C(C(N)=O)C(=O)[C@@]3(O)C(O)=C1C2=O | 1 µg/mL (≈ 1.68 µM)
11 | CC1CCNC1c1cc(O)c2c(c1C(F)(F)F)C[C@H]1C[C@H]3[C@H](N(C)C)C(O)=C(C(N)=O)C(=O)[C@@]3(O)C(O)=C1C2=O (some centres undefined) | 1 µg/mL (≈ 1.77 µM)

The molecules below were run on Enterococcus faecium (assay: Antibacterial activity against gram-positive Enterococcus faecium EFm404 harboring tet(M) by CLSI method).
Type: functional
Summary of the method: as §2

Row | Structure (SMILES) | MIC
12 | CCCN1CCC[C@H]1c1cc(O)c2c(c1C(F)(F)F)C[C@H]1C[C@H]3[C@H](N(C)C)C(O)=C(C(N)=O)C(=O)[C@@]3(O)C(O)=C1C2=O | 1 µg/mL (≈ 1.68 µM)
13 | CC1CCNC1c1cc(O)c2c(c1C(F)(F)F)C[C@H]1C[C@H]3[C@H](N(C)C)C(O)=C(C(N)=O)C(=O)[C@@]3(O)C(O)=C1C2=O (some centres undefined) | 0.5 µg/mL (≈ 0.884 µM)

Each molecule was assayed on Klebsiella pneumoniae (assay: Antibacterial activity against gram-negative Klebsiella pneumoniae KP457 harboring blacTX-M-15 extended spectrum beta-lactamase gene by CLSI method).
Type: functional
Summary of the method: as §2

Row | Structure (SMILES) | MIC
14 | CCCN1CCC[C@H]1c1cc(O)c2c(c1C(F)(F)F)C[C@H]1C[C@H]3[C@H](N(C)C)C(O)=C(C(N)=O)C(=O)[C@@]3(O)C(O)=C1C2=O | 16 µg/mL (≈ 27 µM)
15 | CC1CCNC1c1cc(O)c2c(c1C(F)(F)F)C[C@H]1C[C@H]3[C@H](N(C)C)C(O)=C(C(N)=O)C(=O)[C@@]3(O)C(O)=C1C2=O (some centres undefined) | 1 µg/mL (≈ 1.77 µM)

These molecules were tested on Proteus mirabilis (assay: Antibacterial activity against gram-negative Proteus mirabilis PM385 by CLSI method).
Type: functional
Summary of the method: as §1

Row | Structure (SMILES) | MIC
16 | CCCN1CCC[C@H]1c1cc(O)c2c(c1C(F)(F)F)C[C@H]1C[C@H]3[C@H](N(C)C)C(O)=C(C(N)=O)C(=O)[C@@]3(O)C(O)=C1C2=O | 8 µg/mL (≈ 13.5 µM)
17 | CC1CCNC1c1cc(O)c2c(c1C(F)(F)F)C[C@H]1C[C@H]3[C@H](N(C)C)C(O)=C(C(N)=O)C(=O)[C@@]3(O)C(O)=C1C2=O (some centres undefined) | 2 µg/mL (≈ 3.54 µM)

What follows are molecules tested on Pseudomonas aeruginosa (assay: Antibacterial activity against gram-negative Pseudomonas aeruginosa PA555 by CLSI method).
Type: functional
Summary of the method: as §1

Row | Structure (SMILES) | MIC
18 | CCCN1CCC[C@H]1c1cc(O)c2c(c1C(F)(F)F)C[C@H]1C[C@H]3[C@H](N(C)C)C(O)=C(C(N)=O)C(=O)[C@@]3(O)C(O)=C1C2=O | > 32 µg/mL
19 | CC1CCNC1c1cc(O)c2c(c1C(F)(F)F)C[C@H]1C[C@H]3[C@H](N(C)C)C(O)=C(C(N)=O)C(=O)[C@@]3(O)C(O)=C1C2=O (some centres undefined) | 8 µg/mL (≈ 14.1 µM)

What follows are molecules tested on Enterobacter cloacae (assay: Antibacterial activity against gram-negative Enterobacter cloacae EC1603 harboring tet(A) by CLSI method).
Type: functional
Summary of the method: as §2

Row | Structure (SMILES) | MIC
20 | CCCN1CCC[C@H]1c1cc(O)c2c(c1C(F)(F)F)C[C@H]1C[C@H]3[C@H](N(C)C)C(O)=C(C(N)=O)C(=O)[C@@]3(O)C(O)=C1C2=O | 32 µg/mL (≈ 53.9 µM)
21 | CC1CCNC1c1cc(O)c2c(c1C(F)(F)F)C[C@H]1C[C@H]3[C@H](N(C)C)C(O)=C(C(N)=O)C(=O)[C@@]3(O)C(O)=C1C2=O (some centres undefined) | 2 µg/mL (≈ 3.54 µM)

Each molecule was assayed on Staphylococcus aureus (assay: Antibacterial activity against gram-positive Staphylococcus aureus SA101 by CLSI method).
Type: functional
Summary of the method: as §1

Row | Structure (SMILES) | MIC
22 | CCCN1CCC[C@H]1c1cc(O)c2c(c1C(F)(F)F)C[C@H]1C[C@H]3[C@H](N(C)C)C(O)=C(C(N)=O)C(=O)[C@@]3(O)C(O)=C1C2=O | 0.25 µg/mL (≈ 0.421 µM)
23 | CC1CCNC1c1cc(O)c2c(c1C(F)(F)F)C[C@H]1C[C@H]3[C@H](N(C)C)C(O)=C(C(N)=O)C(=O)[C@@]3(O)C(O)=C1C2=O (some centres undefined) | 0.125 µg/mL (≈ 0.221 µM)
24 | CN(C)c1c(C2CCCN2)cc(O)c2c1C[C@H]1C[C@H]3[C@H](N(C)C)C(O)=C(C(N)=O)C(=O)[C@@]3(O)C(O)=C1C2=O (some centres undefined) | 2 µg/mL (≈ 3.8 µM)

What follows are molecules tested on Staphylococcus aureus (assay: Antibacterial activity against gram-positive Staphylococcus aureus SA161 harboring tet(M) by CLSI method).
Type: functional
Summary of the method: as §2

Row | Structure (SMILES) | MIC
25 | CCCN1CCC[C@H]1c1cc(O)c2c(c1C(F)(F)F)C[C@H]1C[C@H]3[C@H](N(C)C)C(O)=C(C(N)=O)C(=O)[C@@]3(O)C(O)=C1C2=O | 1 µg/mL (≈ 1.68 µM)
26 | CC1CCNC1c1cc(O)c2c(c1C(F)(F)F)C[C@H]1C[C@H]3[C@H](N(C)C)C(O)=C(C(N)=O)C(=O)[C@@]3(O)C(O)=C1C2=O (some centres undefined) | 8 µg/mL (≈ 14.1 µM)
27 | CN(C)c1c(C2CCCN2)cc(O)c2c1C[C@H]1C[C@H]3[C@H](N(C)C)C(O)=C(C(N)=O)C(=O)[C@@]3(O)C(O)=C1C2=O (some centres undefined) | 32 µg/mL (≈ 60.8 µM)

These molecules were tested on Staphylococcus aureus (assay: Antibacterial activity against gram-positive Staphylococcus aureus SA158 harboring tet(K) by CLSI method).
Type: functional
Summary of the method: as §2

Row | Structure (SMILES) | MIC
28 | CCCN1CCC[C@H]1c1cc(O)c2c(c1C(F)(F)F)C[C@H]1C[C@H]3[C@H](N(C)C)C(O)=C(C(N)=O)C(=O)[C@@]3(O)C(O)=C1C2=O | 0.125 µg/mL (≈ 0.211 µM)
29 | CC1CCNC1c1cc(O)c2c(c1C(F)(F)F)C[C@H]1C[C@H]3[C@H](N(C)C)C(O)=C(C(N)=O)C(=O)[C@@]3(O)C(O)=C1C2=O (some centres undefined) | ≤ 0.0156 µg/mL
30 | CN(C)c1c(C2CCCN2)cc(O)c2c1C[C@H]1C[C@H]3[C@H](N(C)C)C(O)=C(C(N)=O)C(=O)[C@@]3(O)C(O)=C1C2=O (some centres undefined) | 1 µg/mL (≈ 1.9 µM)

What follows are molecules tested on Streptococcus pneumoniae (assay: Antibacterial activity against gram-positive Streptococcus pneumoniae SP160 harboring tet(M) by CLSI method).
Type: functional
Summary of the method: as §2

Row | Structure (SMILES) | MIC
31 | CCCN1CCC[C@H]1c1cc(O)c2c(c1C(F)(F)F)C[C@H]1C[C@H]3[C@H](N(C)C)C(O)=C(C(N)=O)C(=O)[C@@]3(O)C(O)=C1C2=O | ≤ 0.0156 µg/mL
32 | CC1CCNC1c1cc(O)c2c(c1C(F)(F)F)C[C@H]1C[C@H]3[C@H](N(C)C)C(O)=C(C(N)=O)C(=O)[C@@]3(O)C(O)=C1C2=O (some centres undefined) | ≤ 0.0156 µg/mL
33 | CN(C)c1c(C2CCCN2)cc(O)c2c1C[C@H]1C[C@H]3[C@H](N(C)C)C(O)=C(C(N)=O)C(=O)[C@@]3(O)C(O)=C1C2=O (some centres undefined) | 2 µg/mL (≈ 3.8 µM)

The molecules below were run on Escherichia coli (assay: Antibacterial activity against gram-negative Escherichia coli EC107 by CLSI method).
Type: functional
Summary of the method: as §1

Row | Structure (SMILES) | MIC
34 | CCCN1CCC[C@H]1c1cc(O)c2c(c1C(F)(F)F)C[C@H]1C[C@H]3[C@H](N(C)C)C(O)=C(C(N)=O)C(=O)[C@@]3(O)C(O)=C1C2=O | 1 µg/mL (≈ 1.68 µM)
35 | CC1CCNC1c1cc(O)c2c(c1C(F)(F)F)C[C@H]1C[C@H]3[C@H](N(C)C)C(O)=C(C(N)=O)C(=O)[C@@]3(O)C(O)=C1C2=O (some centres undefined) | ≤ 0.0156 µg/mL
36 | CN(C)c1c(C2CCCN2)cc(O)c2c1C[C@H]1C[C@H]3[C@H](N(C)C)C(O)=C(C(N)=O)C(=O)[C@@]3(O)C(O)=C1C2=O (some centres undefined) | 2 µg/mL (≈ 3.8 µM)

These molecules were tested on Escherichia coli (assay: Antibacterial activity against gram-negative Escherichia coli EC155 harboring tet(A) by CLSI method).
Type: functional
Summary of the method: as §2

Row | Structure (SMILES) | MIC
37 | CCCN1CCC[C@H]1c1cc(O)c2c(c1C(F)(F)F)C[C@H]1C[C@H]3[C@H](N(C)C)C(O)=C(C(N)=O)C(=O)[C@@]3(O)C(O)=C1C2=O | 2 µg/mL (≈ 3.37 µM)
38 | CC1CCNC1c1cc(O)c2c(c1C(F)(F)F)C[C@H]1C[C@H]3[C@H](N(C)C)C(O)=C(C(N)=O)C(=O)[C@@]3(O)C(O)=C1C2=O (some centres undefined) | 2 µg/mL (≈ 3.54 µM)
39 | CN(C)c1c(C2CCCN2)cc(O)c2c1C[C@H]1C[C@H]3[C@H](N(C)C)C(O)=C(C(N)=O)C(=O)[C@@]3(O)C(O)=C1C2=O (some centres undefined) | 32 µg/mL (≈ 60.8 µM)
